Reference: ChEMBL document CHEMBL1155527 (J Med Chem, 2010)
Values after ≈ are worked out from the molar mass of the structure shown.

How the values were obtained:
[1] = Solubility in ammonium acetate buffer at pH 7.4 by pseudothermodynamic equilibrium assay; type: physicochemical
CYP3A4 [2] = experiment: Metabolic stability assessed as compound remaining after 1 hr in presence of human CYP3A4; type: ADME; details: read-out: Stability
CYP2D6 = CYP2D6 (Homo sapiens, UniProt P10635); experiment: Inhibition of CYP2D6 at 3 uM by Gentest method; type: ADME
CYP2D6, sequence (P10635 whole entry): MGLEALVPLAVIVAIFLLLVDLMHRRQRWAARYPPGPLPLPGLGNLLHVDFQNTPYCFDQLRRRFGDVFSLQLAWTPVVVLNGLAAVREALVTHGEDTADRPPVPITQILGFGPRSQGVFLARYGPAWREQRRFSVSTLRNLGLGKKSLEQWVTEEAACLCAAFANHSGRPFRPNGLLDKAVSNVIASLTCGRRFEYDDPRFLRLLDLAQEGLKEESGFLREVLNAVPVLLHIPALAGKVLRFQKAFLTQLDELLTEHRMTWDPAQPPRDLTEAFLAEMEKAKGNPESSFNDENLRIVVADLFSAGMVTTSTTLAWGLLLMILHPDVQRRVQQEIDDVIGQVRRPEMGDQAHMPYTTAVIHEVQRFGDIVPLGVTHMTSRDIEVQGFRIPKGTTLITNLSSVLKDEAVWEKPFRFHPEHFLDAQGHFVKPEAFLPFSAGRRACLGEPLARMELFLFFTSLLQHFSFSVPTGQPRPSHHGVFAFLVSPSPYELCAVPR

CYP3A4 [3] = target: CYP3A4 (Homo sapiens, UniProt P08684); experiment: Inhibition of CYP3A4 at 3 uM by Gentest method; type: ADME
CYP3A4 (Homo sapiens, UniProt P08684), sequence (P08684 whole entry): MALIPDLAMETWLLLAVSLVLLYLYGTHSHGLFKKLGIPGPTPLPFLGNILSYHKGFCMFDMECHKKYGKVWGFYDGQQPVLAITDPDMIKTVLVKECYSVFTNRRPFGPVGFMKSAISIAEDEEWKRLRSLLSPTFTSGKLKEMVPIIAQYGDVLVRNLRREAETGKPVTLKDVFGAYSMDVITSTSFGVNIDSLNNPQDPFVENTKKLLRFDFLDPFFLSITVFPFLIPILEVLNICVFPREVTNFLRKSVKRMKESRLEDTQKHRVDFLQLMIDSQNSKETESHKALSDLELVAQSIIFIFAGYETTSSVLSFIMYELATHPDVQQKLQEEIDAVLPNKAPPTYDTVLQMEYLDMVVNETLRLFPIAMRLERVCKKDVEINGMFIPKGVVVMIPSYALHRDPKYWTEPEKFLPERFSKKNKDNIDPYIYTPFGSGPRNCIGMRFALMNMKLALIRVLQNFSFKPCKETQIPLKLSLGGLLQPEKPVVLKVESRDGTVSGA

CYP2C9 = CYP2C9 (Homo sapiens, UniProt P11712); experiment: Inhibition of CYP2C9 at 3 uM by Gentest method; type: ADME
CYP2C9, sequence (P11712 whole entry): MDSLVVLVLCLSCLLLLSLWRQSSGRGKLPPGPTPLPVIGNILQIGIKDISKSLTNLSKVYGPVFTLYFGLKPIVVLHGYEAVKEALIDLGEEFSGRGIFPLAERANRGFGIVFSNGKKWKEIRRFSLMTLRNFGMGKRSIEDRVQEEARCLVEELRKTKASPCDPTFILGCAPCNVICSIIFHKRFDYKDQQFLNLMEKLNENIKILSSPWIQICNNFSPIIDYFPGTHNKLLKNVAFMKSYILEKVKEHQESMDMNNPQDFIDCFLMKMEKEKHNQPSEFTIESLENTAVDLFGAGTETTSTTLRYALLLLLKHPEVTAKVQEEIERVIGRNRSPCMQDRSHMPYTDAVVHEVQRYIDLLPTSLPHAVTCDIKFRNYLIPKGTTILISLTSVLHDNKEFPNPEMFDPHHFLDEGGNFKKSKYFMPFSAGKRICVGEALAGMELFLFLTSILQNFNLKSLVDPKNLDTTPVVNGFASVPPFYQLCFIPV

[4] = Intrinsic clearance in rat liver microsomes by LC-MS/MS analysis; type: ADME, Microsome
In short: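 Rat liver microsomes (0.633 mg/mL protein in 0.1 M potassium phosphate pH 7.4 with EDTA) were incubated with test compound and NADPH regenerating agent for 15 min at 37 °C, against a time-0 control, in duplicate. Reactions were quenched with cold acetonitrile, centrifuged, and supernatants analyzed by LC-MS.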

[5] = target: Neuronal acetylcholine receptor; alpha4/beta2 (Homo sapiens, UniProt P17787+P43681); experiment: Agonist activity at alpha4beta2 nAChR; type: functional
Neuronal acetylcholine receptor; alpha4/beta2, sequence (P17787 whole entry): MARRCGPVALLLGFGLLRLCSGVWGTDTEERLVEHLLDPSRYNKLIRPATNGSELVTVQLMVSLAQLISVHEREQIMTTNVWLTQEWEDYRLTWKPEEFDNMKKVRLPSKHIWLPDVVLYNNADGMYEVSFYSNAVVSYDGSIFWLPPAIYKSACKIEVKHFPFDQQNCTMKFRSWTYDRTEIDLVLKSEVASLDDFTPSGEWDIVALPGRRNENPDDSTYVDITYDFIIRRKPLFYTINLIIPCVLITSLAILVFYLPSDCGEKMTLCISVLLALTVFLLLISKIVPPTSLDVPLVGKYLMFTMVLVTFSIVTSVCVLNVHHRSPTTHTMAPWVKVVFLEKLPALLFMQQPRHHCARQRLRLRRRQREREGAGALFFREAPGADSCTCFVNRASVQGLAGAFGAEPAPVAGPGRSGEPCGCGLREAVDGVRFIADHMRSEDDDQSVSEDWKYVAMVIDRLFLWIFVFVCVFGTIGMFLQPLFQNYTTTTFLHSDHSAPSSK
Neuronal acetylcholine receptor; alpha4/beta2, sequence (P43681 whole entry): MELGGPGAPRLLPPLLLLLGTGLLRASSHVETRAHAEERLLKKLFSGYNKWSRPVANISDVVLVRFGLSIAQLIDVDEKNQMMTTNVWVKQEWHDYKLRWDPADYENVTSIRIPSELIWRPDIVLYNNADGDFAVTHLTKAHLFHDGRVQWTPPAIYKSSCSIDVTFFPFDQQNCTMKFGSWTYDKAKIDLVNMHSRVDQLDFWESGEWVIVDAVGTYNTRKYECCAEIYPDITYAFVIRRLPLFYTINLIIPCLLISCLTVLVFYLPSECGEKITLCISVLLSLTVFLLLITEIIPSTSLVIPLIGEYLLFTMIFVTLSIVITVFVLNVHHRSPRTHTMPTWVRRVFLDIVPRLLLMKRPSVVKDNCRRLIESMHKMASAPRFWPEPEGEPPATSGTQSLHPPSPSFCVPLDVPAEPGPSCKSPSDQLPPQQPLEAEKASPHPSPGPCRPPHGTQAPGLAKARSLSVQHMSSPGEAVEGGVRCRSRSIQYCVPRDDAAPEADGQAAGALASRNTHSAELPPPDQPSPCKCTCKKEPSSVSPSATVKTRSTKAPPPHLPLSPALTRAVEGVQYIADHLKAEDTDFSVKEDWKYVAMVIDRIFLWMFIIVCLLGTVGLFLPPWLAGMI

[6] = target: 5-hydroxytryptamine receptor 4 (Homo sapiens, UniProt Q13639); experiment: Binding affinity to 5HT4 receptor
5-hydroxytryptamine receptor 4, sequence (Q13639 whole entry): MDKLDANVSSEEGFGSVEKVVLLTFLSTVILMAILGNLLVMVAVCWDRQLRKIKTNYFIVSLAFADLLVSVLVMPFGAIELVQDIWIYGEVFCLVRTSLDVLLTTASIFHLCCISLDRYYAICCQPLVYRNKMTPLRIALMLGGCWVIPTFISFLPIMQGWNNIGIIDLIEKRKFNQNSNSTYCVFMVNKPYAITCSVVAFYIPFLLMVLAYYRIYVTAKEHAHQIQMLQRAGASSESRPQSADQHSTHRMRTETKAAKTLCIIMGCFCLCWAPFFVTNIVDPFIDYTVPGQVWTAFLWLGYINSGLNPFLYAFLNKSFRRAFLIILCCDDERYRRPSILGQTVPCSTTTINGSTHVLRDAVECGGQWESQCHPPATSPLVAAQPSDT
In short: (§1)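 Screened at 10 μM in a panel of about 70 receptor binding sites (Novascreen).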

[7] = target: T1, Alpha-2A adrenergic receptor (Homo sapiens, UniProt P08913); experiment: Binding affinity to adrenergic alpha2A receptor; in short: as §1
T1 sequence (P08913 whole entry): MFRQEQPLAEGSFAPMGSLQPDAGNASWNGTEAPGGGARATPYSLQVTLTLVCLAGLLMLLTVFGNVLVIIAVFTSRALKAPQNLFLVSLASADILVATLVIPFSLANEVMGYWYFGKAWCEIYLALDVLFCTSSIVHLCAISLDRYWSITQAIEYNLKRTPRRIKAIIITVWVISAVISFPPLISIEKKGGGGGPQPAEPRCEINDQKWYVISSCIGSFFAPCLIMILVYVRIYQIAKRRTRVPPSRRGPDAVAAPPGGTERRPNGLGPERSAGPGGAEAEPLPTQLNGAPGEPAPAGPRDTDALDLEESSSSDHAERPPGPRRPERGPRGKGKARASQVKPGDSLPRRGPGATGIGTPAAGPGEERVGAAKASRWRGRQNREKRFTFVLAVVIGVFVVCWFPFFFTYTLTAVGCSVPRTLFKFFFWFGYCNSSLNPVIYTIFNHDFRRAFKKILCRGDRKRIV

[8] = target: T2, Alpha-2B adrenergic receptor (Homo sapiens, UniProt P18089); experiment: Binding affinity to adrenergic alpha2B receptor; in short: as §1
T2 sequence (P18089 whole entry): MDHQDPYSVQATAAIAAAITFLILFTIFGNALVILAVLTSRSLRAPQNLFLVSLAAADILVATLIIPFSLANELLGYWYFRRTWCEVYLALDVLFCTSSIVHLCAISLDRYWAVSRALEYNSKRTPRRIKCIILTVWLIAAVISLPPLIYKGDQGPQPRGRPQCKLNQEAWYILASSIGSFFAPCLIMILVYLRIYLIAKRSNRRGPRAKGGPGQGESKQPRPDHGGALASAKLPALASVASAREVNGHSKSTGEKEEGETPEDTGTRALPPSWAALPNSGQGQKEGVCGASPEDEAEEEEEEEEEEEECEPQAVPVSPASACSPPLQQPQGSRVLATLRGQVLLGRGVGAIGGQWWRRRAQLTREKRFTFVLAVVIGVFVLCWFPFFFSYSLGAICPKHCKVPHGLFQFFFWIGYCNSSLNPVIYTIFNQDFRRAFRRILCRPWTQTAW

Rattus norvegicus [9] = experiment: Cmax in Long Evans rat at 3 mg/kg, po; type: ADME, organism-based; set-up: dose 3 mg/kg, route oral; details: in vivo
In short: (§2)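 Male Long Evans rats (6-8 weeks, 250-550 g) given a single 3 mg/kg oral dose as a solution in 2% Tween, 0.5% methocell in water. Plasma sampled over 6 h. Levels measured by LC-MS/MS after acetonitrile protein precipitation with internal standard; detection limit 1 ng/mL.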

[10] = Tmax in Long Evans rat at 3 mg/kg, po; type: ADME, organism-based; set-up: dose 3 mg/kg, route oral; details: in vivo; in short: as §2
[11] = AUC (last) in Long Evans rat at 3 mg/kg, po; type: ADME, organism-based; set-up: time 0 - last, dose 3 mg/kg, route oral; details: plasma; in short: as §2
[12] = Oral bioavailability in Han Wistar rat assessed as ratio of AUC (0 to infinity) at 10 mg/kg, po normalized to 2 mg/kg, iv; type: ADME, organism-based; details: in vivo
[13] = Half life in Han Wistar rat at 10 mg/kg, po and 2 mg/kg, iv; type: ADME, organism-based; details: in vivo
[14] = Ratio of drug level from brain to plasma in Han Wistar rat at 2 mg/kg, po; type: ADME, organism-based; set-up: dose 2 mg/kg, route oral; details: read-out: BPR
In short: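 Male Han Wistar rats received a single 2 mg/kg po dose. Ratio calculated from brain and plasma AUC0-inf.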

[15] = AUC (0 to infinity) in brain of Han Wistar rat at 2 mg/kg, po; type: ADME, organism-based; set-up: time infinity, dose 2 mg/kg, route oral
[16] = AUC (0 to infinity) in plasma of Han Wistar rat at 2 mg/kg, po; type: ADME, organism-based; set-up: time infinity, dose 2 mg/kg, route oral
Rattus norvegicus [17] = experiment: Inhibition of MK-801-induced cognitive function in po dosed Long Evans rat administered 60 mins prior to MK801 challenge measured after 1 hr by novel object recognition test; type: functional; details: read-out: MED
In short: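 NOR in rats: vehicle or test compound (0.3-30 mg/kg po) 60 min before the sample trial, and MK-801 (0.03 mg/kg ip) 30 min before. Sample trial was 5 min with two identical objects. Choice trial, 1 h later, was 5 min with one familiar and one novel object. N = 10 per group.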

Rattus norvegicus [18] = experiment: Inhibition of MK-801-induced perceptual processing in po dosed Long Evans rat administered 60 mins prior to MK801 challenge measured after 1 hr by prepulse inhibition test; type: functional; details: read-out: MED
In short: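 Rat prepulse inhibition: test compound (1-30 mg/kg) given po 60 min and MK-801 (0.085 mg/kg) sc 10 min before testing. After 5 min at 64 dB background, 61 trials were run: 120 dB pulse alone or with a 69/74/79 dB prepulse 100 ms earlier. PPI = 100 - (prepulse/pulse startle × 100). Chronic arm: 3 mg/kg po daily for 14 days.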

[19] = target: T3, 5-hydroxytryptamine receptor 3A (Homo sapiens, UniProt P46098); experiment: Antagonist activity at human 5HT3A receptor expressed in HEK293 cells by FLIPR assay
T3 sequence (P46098 whole entry): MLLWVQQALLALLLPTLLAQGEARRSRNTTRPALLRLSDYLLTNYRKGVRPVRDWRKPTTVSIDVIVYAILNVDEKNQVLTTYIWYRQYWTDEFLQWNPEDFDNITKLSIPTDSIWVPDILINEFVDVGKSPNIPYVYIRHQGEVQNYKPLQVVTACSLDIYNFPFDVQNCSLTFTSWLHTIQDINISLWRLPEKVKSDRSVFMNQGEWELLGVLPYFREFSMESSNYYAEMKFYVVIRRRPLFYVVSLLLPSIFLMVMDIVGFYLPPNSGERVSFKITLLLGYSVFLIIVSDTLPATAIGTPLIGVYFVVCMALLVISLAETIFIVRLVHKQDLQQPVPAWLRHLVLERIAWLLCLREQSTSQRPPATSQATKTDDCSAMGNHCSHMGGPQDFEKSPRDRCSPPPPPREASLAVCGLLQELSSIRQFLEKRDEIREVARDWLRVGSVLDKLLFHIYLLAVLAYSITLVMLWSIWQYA

[20] = target: Neuronal acetylcholine receptor subunit alpha-7 (Rattus norvegicus, UniProt Q05941); experiment: Agonist activity at rat alpha7 nAChR expressed in rat GH4C1 cells assessed as calcium flux by FLIPR; type: functional, cell-based, GH4-C1
Neuronal acetylcholine receptor subunit alpha-7, sequence (Q05941 whole entry): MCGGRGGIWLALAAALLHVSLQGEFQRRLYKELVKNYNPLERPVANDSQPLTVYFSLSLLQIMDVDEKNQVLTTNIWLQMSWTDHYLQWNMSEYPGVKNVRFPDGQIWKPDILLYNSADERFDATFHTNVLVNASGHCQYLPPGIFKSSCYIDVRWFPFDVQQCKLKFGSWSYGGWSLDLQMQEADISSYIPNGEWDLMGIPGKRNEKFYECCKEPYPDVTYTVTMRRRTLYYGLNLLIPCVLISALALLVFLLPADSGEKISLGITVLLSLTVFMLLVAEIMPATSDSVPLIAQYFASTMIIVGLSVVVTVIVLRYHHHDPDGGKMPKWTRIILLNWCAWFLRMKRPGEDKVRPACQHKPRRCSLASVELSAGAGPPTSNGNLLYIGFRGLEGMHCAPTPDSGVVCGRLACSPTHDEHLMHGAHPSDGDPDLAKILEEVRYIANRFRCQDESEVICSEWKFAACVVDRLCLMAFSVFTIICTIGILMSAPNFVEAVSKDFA
In short: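 Cells were loaded 40 min at 37 °C with 4 μM Fluo-4-AM in HBSS-HEPES pH 7.4 with probenecid. FLIPR Ca2+ flux was read for ~10 min after compound addition. MAX-MIN was normalized to positive control and fitted to a variable-slope sigmoid. Triplicate points from a single experiment.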

[21] = Selectivity ratio of EC50 for human alpha1 nAChR to EC50 for rat alpha7 nAChR
[22] = Selectivity ratio of EC50 for human alpha3 nAChR to EC50 for rat alpha7 nAChR

solubility thermodynamic [1]	remaining at 1 h (CYP3A4 [2])	inhibition at 3 µM (CYP2D6)	inhibition at 3 µM (CYP3A4 [3])	inhibition at 3 µM (CYP2C9)	IC50 [19]	EC50 [20]	Ratio EC50 [21]	Ratio EC50 [22]	Compound	other results
108 µM (≈ 38 µg/mL)	100%			2%	7.9 µM	260 nM	> 30	2.8	O=C(NCCCCN1CCCCC1)Nc1ccc(-c2ccccc2)cc1	
171 µM (≈ 60.4 µg/mL)	100%	22%	0%	-3%	> 30 µM	390 nM	> 30	9.88	O=C(NCCCCN1CCCCC1)Nc1ccc(-c2ccccn2)nc1	
205 µM (≈ 76.1 µg/mL)	100%	8%	-19%	-10%	> 30 µM	530 nM	> 30	> 30	O=C(NCCCCN1CCCCC1)Nc1ccc(-c2ccc(F)nc2)nc1	
95 µM (≈ 35.1 µg/mL)	88%		-17%	-1%	5.7 µM	130 nM	8.2	1.2	O=C(NCCCCN1CCCCC1)Nc1ccc(-c2ccccc2F)cc1	
						490 nM			O=C(NCCCCN1CCOCC1)Nc1ccc(-c2cccnc2)cc1	

More lines, now with the values behind:

Compound	solubility thermodynamic [1]	remaining at 1 h (CYP3A4 [2])	inhibition at 3 µM (CYP2D6)	inhibition at 3 µM (CYP3A4 [3])	inhibition at 3 µM (CYP2C9)	IC50 [19]	EC50 [20]	Ratio EC50 [21]	Ratio EC50 [22]	other results
O=C(NCCCCN1CCCCC1)Nc1ccc(-c2ccc(F)cc2)nc1	121 µM (≈ 44.8 µg/mL)	75%	19%	0%	-17%	> 30 µM				microsomal CLint [4]: < 5 µL/min/mg; IC50 [5]: > 30 µM; Ki [6]: 6 µM; IC50 [7]: 7.5 µM; IC50 [8]: 35 µM; Cmax (Rattus norvegicus [9]): 40 ng/mL; Tmax [10]: 5.3 h; AUC(0-t) [11]: 318 ng·h/mL; bioavailability [12]: 100%; half-life [13]: 210 min; Kp [14]: 0.3; AUC(0-inf) [15]: 215 ng·h/mL; AUC(0-inf) [16]: 768 ng·h/mL; minimal effective dose (Rattus norvegicus [17]): 3 mg/kg; minimal effective dose (Rattus norvegicus [18]): 3 mg/kg
O=C(NCCCCN1CCCCC1)Nc1ccc(-c2ccccc2)nc1	193 µM (≈ 68 µg/mL)	100%	6%	-21%	-4%	> 30 µM	120 nM	> 30	10.1	microsomal CLint [4]: 18 µL/min/mg
COc1ccccc1-c1ccc(NC(=O)NCCCCN2CCCCC2)cn1	174 µM (≈ 66.6 µg/mL)	88%	8%	8%	6%	> 30 µM	230 nM	> 30	3.9	
COc1ccccc1-c1ccc(NC(=O)NCCCCN2CCCCC2)cc1	114 µM (≈ 43.5 µg/mL)	100%		5%	-2%	7.8 µM	140 nM	7.7	1.1	
O=C(NCCCCN1CCCCC1)Nc1ccc(-c2ccccc2F)nc1	196 µM (≈ 72.6 µg/mL)	100%		-3%	-10%	> 30 µM	150 nM	> 30	5.6	
O=C(NCCCCN1CCCCC1)Nc1ccc(-c2cccnc2)cc1							120 nM			
O=C(NCCCCN1CCCCC1)Nc1ccc(-c2ccc(F)cc2)cc1	20 µM (≈ 7.39 µg/mL)	100%		-13%	-16%	5.8 µM		8	1.7	
O=C(NCCCCN1CCCCC1)Nc1ccc(-c2ccc(F)nc2)cc1	158 µM (≈ 58.5 µg/mL)	100%		-22%	-18%	> 30 µM	120 nM	> 30	1.2	
O=C(NCCCCN1CCCCC1)Nc1ccc(-c2ccccn2)cc1	153 µM (≈ 53.9 µg/mL)	97%	15%	-2%	0%	> 30 µM	130 nM	> 30	5	
O=C(CCCCN1CCCCC1)Nc1ccc(-c2cccnc2)cc1							350 nM			
O=C(CCCCCN1CCCCC1)Nc1ccc(-c2cccnc2)cc1							890 nM			
